Assay results: ChEMBL document CHEMBL5038600, “Discovery of M-1121 as an Orally Active Covalent Inhibitor of Menin-MLL Interaction Capable of Achieving Complete and Long-Lasting Tumor Regression” (J Med Chem, 2021)
pIC50: −log10 of the molar value. Calls of active or inactive are those of the source. The calls are words filed in the database; no cut-off is given here.

What was measured:
[1] = Protein binding in rat plasma at 1 uM incubated for 5 hrs by liquid chromatography-tandem mass spectrometry; assay type: ADME, cell-free
Outline: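 Equilibrium dialysis: plasma spiked at 1 μM against dialysis buffer, shaken 5 h at 37 °C, with warfarin and quinidine (1 μM) as controls. Samples matrix-matched, quenched with acetonitrile containing imipramine internal standard, and analysed by LC-MS/MS. Percent bound computed from peak area ratios.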

[2] = molecular target: T1, Menin (Homo sapiens) (UniProt O00255); assay: Binding affinity to recombinant human menin protein assessed as covalent complex formation incubated for 1 hrs by LC/MS analysis; set-up: concentration or dose not given beside the values
T1 sequence (whole entry): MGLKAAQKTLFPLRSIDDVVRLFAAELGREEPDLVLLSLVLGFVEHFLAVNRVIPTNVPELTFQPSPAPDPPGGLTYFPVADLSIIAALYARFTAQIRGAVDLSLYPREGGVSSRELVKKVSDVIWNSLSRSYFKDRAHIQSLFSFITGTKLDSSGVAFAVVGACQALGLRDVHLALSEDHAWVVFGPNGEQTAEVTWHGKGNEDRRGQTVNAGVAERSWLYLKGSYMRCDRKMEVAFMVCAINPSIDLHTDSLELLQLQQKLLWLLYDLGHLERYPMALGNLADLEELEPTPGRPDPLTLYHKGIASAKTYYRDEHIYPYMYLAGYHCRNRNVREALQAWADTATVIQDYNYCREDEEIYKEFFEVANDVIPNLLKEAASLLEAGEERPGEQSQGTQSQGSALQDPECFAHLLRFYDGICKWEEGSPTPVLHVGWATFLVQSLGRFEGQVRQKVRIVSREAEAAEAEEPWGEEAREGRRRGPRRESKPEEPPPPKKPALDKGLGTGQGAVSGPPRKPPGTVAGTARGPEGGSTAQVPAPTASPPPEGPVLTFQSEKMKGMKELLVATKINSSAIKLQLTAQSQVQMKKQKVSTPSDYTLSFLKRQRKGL
Outline: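 Menin (25 mg/mL in 25 mM Tris pH 8.0, 150 mM NaCl, 5 mM DTT) incubated with compound at a 1:1.2 protein:compound molar ratio for 1 h or overnight at 4 °C. Diluted to 1 mg/mL, then reverse-phase C4 LC with a 5–100% MeCN/0.2% formic acid gradient and Q-TOF mass spectrometry to detect the covalent adduct.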

[3] = Toxicity in NCG mouse xenografted with luciferase-tagged MV4-11 cells assessed as change in body weight at 150 mg/kg, po administered daily for 4 days measured after 48 hrs; assay type: organism-based; details: in vivo, 96 h, time 4 day
Outline: (§1)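 Female NCG mice, 5–6 weeks old, given 5×10^6 luciferase-tagged MV4;11 cells IV via tail vein. Randomized at log-phase disease (day 27). Dosed 150 mg/kg oral gavage daily for 4 days in MC/Tween 80 vehicle. Read-outs 48 h after the last dose, five mice per group, mean ± SEM: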

[4] = system: MV4-11; assay: Anti-tumor activity against human MV4-11 cells xenografted in SCID mouse assessed as tumor regrowth at 300 mg/kg, po qd administered daily for 15 days; assay type: functional, organism-based; details: time 15.0 day
Outline: (§2)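 Female C.B-17 SCID mice, 5–6 weeks old, implanted subcutaneously in the right flank with 5×10^6 MV4;11 cells in 1:1 Matrigel. Randomized at about 200 mm3. Dosed 300 mg/kg by oral gavage once daily for 15 days in 0.5% MC (400 cP) + 0.2% Tween 80 at 10 mL/kg. Body weight measured daily; caliper volume (0.5×W×W×L) three times weekly.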

[5] = Toxicity in SCID mouse xenografted with human MV4-11 cells assessed as change weight loss at 100 mg/kg, po administered daily for 26 days; assay type: organism-based; details: in vivo, 624 h, time 26 day
Outline: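 Female C.B-17 SCID mice bearing subcutaneous MV4;11 flank tumors (5×10^6 cells with Matrigel 1:1), treated once tumors averaged about 100 mm3. Dosed 100 mg/kg daily by oral gavage for 26 days in 0.5% MC + 0.2% Tween 80 vehicle. Body weight measured daily.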

[6] = Clearance in C57BL/6 mouse at 1 mg/kg, iv; assay type: ADME, organism-based; details: in vivo
Outline: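 Female C57BL/6 mice, single IV dose of 1 mg/kg given as a solution in 10% NMP, 10% Solutol HS15 and 80% saline. Parameters come from the plasma concentration–time profile.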

[7] = Toxicity in SCID mouse xenografted with human MV4-11 cells assessed as signs of toxicity at 300 mg/kg, po qd administered daily for 15 days; assay type: organism-based; details: in vivo, 360 h, time 15 day; outline: as §2
[8] = system: RS4-11; assay: Anti-proliferative activity against human RS4-11 cells harboring MLL/AF4 fusion protein assessed as cell growth inhibition measured after 4 days by Cell Titre Glo Luminescent Cell viability assay; assay type: functional, cell-based; details: RS4-11, 96 h
Outline: (§3)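 Leukemia lines plated in triplicate in RPMI 1640 at 37 °C, 5% CO2. 9-point dose response from 10 μM top concentration with 1:3 serial dilutions, 0.1% DMSO final; DMSO vehicle control column. Cellular ATP read by CellTiter-Glo at day 0 and after 4 days. Averages from three independent experiments.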

[9] = system: MEG-01; assay: Anti-proliferative activity against human MEG-01 cells harboring MLL wild-type protein assessed as cell growth inhibition measured after 4 days by Cell Titre Glo Luminescent Cell viability assay; assay type: functional, cell-based; details: MEG-01, 96 h; outline: as §3
[10] = Cmax in C57BL/6 mouse at 5 mg/kg, po; assay type: ADME, organism-based; set-up: route oral, dose 5 mg/kg; details: in vivo
Outline: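 Female C57BL/6 mice, single oral dose of 5 mg/kg in 0.5% methyl cellulose + 0.2% Tween 80 (w/w). Bioavailability is calculated against the 1 mg/kg IV arm.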

[11] = system: MV4-11; assay: Anti-tumor activity against luciferase-tagged human MV4-11 cells xenografted in NCG mouse assessed as induction of CD11b protein in human CD45+ cells at 150 mg/kg, po administered daily for 4 days measured after 48 hrs by qRT-PCR analysis; assay type: functional, organism-based; details: time 4.0 day, in the assay text read “flow cytometry analysis” for “qRT-PCR analysis”; outline: as §1

## C=CC(=O)N1C[C@@H]2C[C@H]1CN2S(=O)(=O)c1ccc(N2CC(CN3CCC([C@@](CN4CCC4)(c4cccc(F)c4)[C@H]4CCC[C@@H]4NC(=O)OC)CC3)(OC)C2)cc1
[1]
  PPB: 87.5%
[2]
  Activity: 66%
[3]
  Activity: Non-Toxic
[4]
  Activity: Active
[5]
  Activity: Non-Toxic
[6]
  clearance: 0.945 mL/min/kg
[7]
  Activity: Non-Toxic
[8]
  pIC50: 6.00
[9]
  pIC50: < 5.00
[10]
  Cmax: 4150 ng/mL
[11]
  Activity: Active
